Screens as filed in PubChem BioAssay.
Sampled rows, rich in hits. Any-hit rate of the full collection: about 2.3%.
Rpn11 block – Rpn11 (human) deubiquitinase inhibition; calls only at 20 µM; human 26S proteasome, Ub4-pepOG fluorescence polarization; 20S core pre-blocked with epoxomicin; 360,000 tested, 0.59% active; O00487;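 active means inhibition at 20 µM, scaled to each plate's controls, above about 33%, limit read from the data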
CRFBP-R2 agonist – CRF-BP/CRF-R2 complex agonism | HEK293 CRF-R2/CRF-BP, calcium dye fluorescence (FLIPR); percent of saturating CRF peptide response | activation, % at 13.2 µM | 350,000 tested, 0.46% active | AID 588473;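 active means activation of at least 50%, plus an integration ratio under a set limit after plate pattern correction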;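 further: plate controls were neutral control wells without compound for no effect and CRF at EC100 for full effect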
CRFBP-R2 block – antagonists of CRF-binding protein/CRF-R2 receptor complex | HEK293 CRF-R2/CRF-BP, CRF-induced calcium fluorescence | inhibition, % at 11.8 µM | 350,000 tested, 0.59% active;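 active means inhibition of the ligand-induced calcium signal above about 50% at the single tested concentration, limit read from the data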
CSN inh – inhibitors of human CSN-mediated cullin deneddylation; inhibition, % at 12.5 µM; Purified CSN, SCF-Nedd8-OG deneddylation, fluorescence polarization; Q92905; 360,000 tested, 0.38% active; AID 651999;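 active means pattern-corrected inhibition above about 35%, with an unprinted fluorescence ratio check between 0.5 and 1.5, limit read from the data, passing the limit was not always enough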;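 further: 0% = enzyme with substrate and 100% = substrate without enzyme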
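Detection – fluorescence polarization · System – HEK293T-derived human Csn5 enzyme · Controls – substrate-only high control, full reaction low control · Timing – 90 min, room temperature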
TPT1 inhibitor – blocks Candida albicans tRNA 2'-phosphotransferase | recombinant caTPT1, FP RNA substrate dephosphorylation | AID 1962 | inhibition, % at 5 µM | 300,000 tested, 0.81% active;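 active means inhibition above the mean of all tested compounds plus 3 SD, set per screening campaign, cut at about 24% in these data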;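 further: plate controls were DMSO alone for no effect and ferristatin control at 100 nM for full effect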
HNF4A DNA FP – change in binding of human HNF4 alpha to DNA; P41235; HNF4a-FITC DNA binding, fluorescence polarization, 1 h; activity change, % at 10 µM; 360,000 tested, 0.3% active; AID 1224865; in the data active means activity change above about 30%, passing the limit was not always enough
Target sequence (P41235 whole entry, looked up): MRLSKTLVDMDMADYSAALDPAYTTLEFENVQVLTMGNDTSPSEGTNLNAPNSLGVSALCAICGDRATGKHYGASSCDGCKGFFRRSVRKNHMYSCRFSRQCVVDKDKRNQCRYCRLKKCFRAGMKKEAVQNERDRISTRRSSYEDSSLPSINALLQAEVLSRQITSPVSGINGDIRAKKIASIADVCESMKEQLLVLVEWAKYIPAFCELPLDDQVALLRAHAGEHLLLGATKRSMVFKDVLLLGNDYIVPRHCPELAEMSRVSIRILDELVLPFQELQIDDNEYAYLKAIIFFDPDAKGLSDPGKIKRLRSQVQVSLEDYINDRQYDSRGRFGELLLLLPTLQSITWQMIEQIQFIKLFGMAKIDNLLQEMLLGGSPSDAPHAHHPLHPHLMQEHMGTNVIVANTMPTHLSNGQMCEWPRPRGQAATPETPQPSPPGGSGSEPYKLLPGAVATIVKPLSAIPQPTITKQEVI
Numbers without * were called inactive.

What do the screens show for `CC(=O)c1ccc2c(c1)C1C=CCC1C(C(=O)O)N2` (stereo not given)?
Rpn11 block: inactive; CRFBP-R2 agonist: 3; CRFBP-R2 block: -6; CSN inh: 57; HNF4A DNA FP: -69

Results for O=S(=O)(c1cccc2nsnc12)N1CCCC1 ?
Rpn11 block: inactive; CRFBP-R2 agonist: 0; CRFBP-R2 block: -8; CSN inh: 2; TPT1 inhibitor: 2; HNF4A DNA FP: -4

What do the screens show for `CNC(=O)CN(c1cc([N+](=O)[O-])ccc1OC)S(C)(=O)=O`?
Rpn11 block: inactive; CRFBP-R2 agonist: -4; CRFBP-R2 block: 19; CSN inh: -9; TPT1 inhibitor: -2; HNF4A DNA FP: -3

What do the screens show for `O=c1sc2ccccc2n1CCOc1ccccc1`?
Rpn11 block: inactive; CRFBP-R2 agonist: -3; CRFBP-R2 block: 36; CSN inh: 5; TPT1 inhibitor: 0; HNF4A DNA FP: 2

What do the screens show for `COc1ccc(-c2cc(C(=O)Nc3ccc(C)c(N)c3)c3ccccc3n2)cc1`?
Rpn11 block: inactive; CRFBP-R2 agonist: 0; CRFBP-R2 block: -12; CSN inh: 4; TPT1 inhibitor: -1; HNF4A DNA FP: 0

How did CC(=O)Nc1ccc2c(c1)Cc1cc(N3C(=O)C=CC3=O)ccc1-2 do in these assays?
Rpn11 block: inactive; CRFBP-R2 agonist: 51*; CRFBP-R2 block: -40; CSN inh: -1; HNF4A DNA FP: -4

What do the screens show for `O=C(CCCc1ccccc1)Nc1ccnn1C1CCN(Cc2ccccn2)CC1`?
Rpn11 block: inactive; CRFBP-R2 agonist: 2; CRFBP-R2 block: 6; CSN inh: 2; TPT1 inhibitor: -4; HNF4A DNA FP: -2

How did COCCNC(=O)c1sc2ncn(CC(=O)N3CCCCC3)c(=O)c2c1C do in these assays?
Rpn11 block: inactive; CRFBP-R2 agonist: 0; CRFBP-R2 block: 11; CSN inh: 1; TPT1 inhibitor: -7; HNF4A DNA FP: 65*

How did Cc1ccccc1-n1c(CSC(=N)N)nc2ccccc2c1=O do in these assays?
Rpn11 block: inactive; CRFBP-R2 agonist: 0; CRFBP-R2 block: 52*; CSN inh: 4; TPT1 inhibitor: 0; HNF4A DNA FP: 0

What do the screens show for `COc1cc(/C=C2\C(=N)N3N=C(S(C)(=O)=O)SC3=NC2=O)ccc1OC(=O)c1cccs1`?
Rpn11 block: inactive; CRFBP-R2 agonist: 1; CRFBP-R2 block: -5; CSN inh: 10; TPT1 inhibitor: -4; HNF4A DNA FP: 6

Results for CCOC(=O)C1CCCN(C2=NC(=O)/C(=C/c3ccc(OC)c(OC)c3)S2)C1 (stereo not given) ?
Rpn11 block: inactive; CRFBP-R2 agonist: -2; CRFBP-R2 block: 14; CSN inh: -4; TPT1 inhibitor: -2; HNF4A DNA FP: 2

How did COc1ccc(/C(C)=N/NC(=O)CNC(=O)c2cccnc2)c(OC)c1 do in these assays?
Rpn11 block: inactive; CRFBP-R2 agonist: 0; CRFBP-R2 block: -24; CSN inh: 3; TPT1 inhibitor: 1; HNF4A DNA FP: 4

What do the screens show for `N#CC(C#N)=C1C=C2C=C(N3CCOCC3)CCC2CC1` (stereo not given)?
CRFBP-R2 agonist: 248*; CRFBP-R2 block: -266; CSN inh: -101; HNF4A DNA FP: -112

What do the screens show for `COc1ccccc1N1CCN(C2CCCN(C(=O)c3cc(C4CC4)on3)C2)CC1` (stereo not given)?
Rpn11 block: inactive; CRFBP-R2 agonist: -3; CRFBP-R2 block: 51*; CSN inh: -5; TPT1 inhibitor: -3; HNF4A DNA FP: 2

Results for Cc1ccc2nc(N3C(=O)CNC3=S)sc2c1 ?
Rpn11 block: inactive; CRFBP-R2 agonist: 5; CRFBP-R2 block: 7; CSN inh: 4; TPT1 inhibitor: 6; HNF4A DNA FP: 8

How did O=C(NCCCCCCCN1CCCCCCC1)C(C1CCCCC1)C1CCCCC1 do in these assays?
Rpn11 block: inactive; CRFBP-R2 agonist: -1; CRFBP-R2 block: -17; CSN inh: 55*; HNF4A DNA FP: 24

Results for COCCn1nnnc1C(C(C)C)N(Cc1cccnc1)Cc1ccccc1Cl (stereo not given) ?
Rpn11 block: inactive; CRFBP-R2 agonist: 1; CRFBP-R2 block: 16; CSN inh: -1; TPT1 inhibitor: 2; HNF4A DNA FP: -2
